Screening results from PubChem BioAssay.
Hits are enriched below; roughly 1.2% of the tested compounds scored in any of these assays.
FXIa inh 1536: inhibitors of human coagulation factor XIa. P03951. inhibition, % at 5 µM. purified FXIa, Boc-Glu-Ala-Arg-AMC fluorogenic substrate. 220,000 compounds, 0.14% hits;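 active means inhibition of at least 40%; inactive means inhibition below 40%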;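 further: fluorescence of freed AMC excited at 355 nm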
Target sequence (P03951 19-387 limits assumed): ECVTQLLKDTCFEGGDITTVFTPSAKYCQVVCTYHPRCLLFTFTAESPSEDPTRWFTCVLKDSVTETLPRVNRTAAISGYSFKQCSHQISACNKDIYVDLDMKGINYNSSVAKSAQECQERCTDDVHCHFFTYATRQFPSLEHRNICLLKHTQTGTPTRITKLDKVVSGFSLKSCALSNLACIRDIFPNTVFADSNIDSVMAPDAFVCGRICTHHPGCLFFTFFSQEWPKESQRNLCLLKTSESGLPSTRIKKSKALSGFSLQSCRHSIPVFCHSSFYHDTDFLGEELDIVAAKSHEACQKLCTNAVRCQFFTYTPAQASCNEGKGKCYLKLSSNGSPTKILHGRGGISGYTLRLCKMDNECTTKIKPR
Target sequence (P03951 388-625 limits assumed): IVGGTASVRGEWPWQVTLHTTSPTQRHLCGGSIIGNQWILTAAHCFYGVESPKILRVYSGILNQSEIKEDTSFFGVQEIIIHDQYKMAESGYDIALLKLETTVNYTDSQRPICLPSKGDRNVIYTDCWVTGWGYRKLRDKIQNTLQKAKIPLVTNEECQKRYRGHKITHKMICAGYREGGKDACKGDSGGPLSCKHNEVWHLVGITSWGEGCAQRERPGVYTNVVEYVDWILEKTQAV
Thrombin inh: thrombin (human) inhibition; 220,000 compounds, 0.26% hits; P00734; inhibition, % at 5 µM; alpha-thrombin, Boc-VPR-AMC fluorogenic substrate cleavage; AID 1046;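 active means inhibition at or above 40%; inactive means inhibition below 40%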
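System – human alpha-thrombin · Medium – pH 7.5 Tris (50 mM) with NaCl 150 mM, Tween 20 0.05% · Compound – single-point dosing at 5 µM, 0.2% DMSO · Incubation – enzyme reaction carried out at room temperature · Technique – fluorescence of released AMC, ex 355 nm, em 460 nm · Read-out basis – % inhibition of thrombin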
Redox H2O2 prof: compounds producing H2O2 with reducing agent – biochemical, NIH compound library profiling, artefact control for MLSCN library redox annotation, primary screen; activation, % at 10 µM; DTT-dependent redox cycling H2O2, phenol red/HRP absorbance; 100% = 100 µM peroxide control, 0% = buffer; 200,000 compounds, 0.03% hits;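 active means activation of at least 50% relative to the plate's high and low controls in the primary single-dose screen; inactive means activation below 50%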;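 further: compound incubated with DTT at 0.8 mM final as the reducing agent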
S1P3 antagonist: antagonists of human S1P3 receptor; Q99500; CHO S1P3 NFAT-BLA reporter, FRET fluorescence, antagonist mode; inhibition, % at 4.98 µM; 170,000 compounds, 0.27% hits;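 active means inhibition above the plate cutoff, the mean inhibition of test wells on that plate plus 3 SD, cut at about 28% in these data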;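 further: cells challenged with S1P at its EC80 of 0.8 µM; blue over green emission ratio from cleaved BLA substrate after 4 h stimulation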
KLK5 inh: kallikrein 5 (human) inhibition. AID 873. Q9Y337. 210,000 compounds, 0.59% hits. recombinant hK5, fluorogenic AMC substrate cleavage. inhibition, % at 5 µM;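 active means inhibition of 40% or more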
FXIIa inh: inhibitors of human coagulation factor XIIa | P00748 | purified FXIIa, Boc-QGR-AMC fluorogenic substrate, 2 h | inhibition, % at 5 µM | 220,000 compounds, 0.3% hits; in the data active means inhibition above about 40%
Each line names hits and unclear results; the compound was inactive in the other large screens.

CCc1nc(OCCN(C)C)c2oc3ccccc3c2n1	KLK5 inh 43
Cc1ccc(NC(=O)N(CCC#N)Cc2ccccc2)cc1	none (no result: Redox H2O2 prof)
O=c1[nH]nc(SCc2nnc(-c3ccc([N+](=O)[O-])cc3)o2)n1C1CCCCC1	Thrombin inh 44 (no result: Redox H2O2 prof)
Nc1nc(CCl)nc(Nc2ccc3ccccc3c2)n1	KLK5 inh 61 (no result: Redox H2O2 prof)
Cc1nn(-c2ccccc2)c(Cl)c1CN(C(=O)CCl)c1ccc(Cl)cc1	KLK5 inh 45.4
CC1=C/C(=N\NC(=S)Nc2cccnc2)CC(C)(C)C1	FXIa inh 1536 40.4
CCCCOc1ccc(-c2nnn(C(C)C(=O)OCC)n2)cc1 (stereo not drawn)	none
COc1cc(CC(=O)Nc2cccc(C(F)(F)F)c2)cc(OC)c1OC	none
CCOc1ncccc1C(=O)OCC(=O)Nc1ccc(C(N)=O)cc1	KLK5 inh 42, FXIIa inh 45 (no result: Redox H2O2 prof)
COc1ccc(NC(=O)Cc2ccc(Cl)c(Cl)c2)cn1	none
Cc1c(CN(C)C)c2c(n1C)C(=O)c1ccc(Br)cc1-2	none
O=C(Oc1ccc2[nH]cc(CCN3C(=O)c4ccccc4C3=O)c2c1)c1ccco1	none
c1csc(CCNc2ncnc3sc4c(c23)CCC4)c1	S1P3 antagonist 94
O=C(NCc1ccco1)c1c[nH]c2ccc(S(=O)(=O)N3CCOCC3)cc2c1=O	Thrombin inh 74 (no result: S1P3 antagonist)
NC(=O)/C(=N\OC(=O)c1ccco1)c1nc(-c2ccc(Br)cc2)cs1	Thrombin inh 78, FXIIa inh 41 (no result: S1P3 antagonist)
O=C1CC(C(=O)Nc2ccc(Cl)cc2[N+](=O)[O-])C2(CCCCC2)O1 (stereo not drawn)	none
CC(C)(C)NC(=O)c1cc([N+](=O)[O-])ccc1N1CCCCC1	Thrombin inh 73, KLK5 inh 63
O=C(c1cn[nH]c1)N1CCc2c([nH]c3ccccc23)C1c1c(F)cccc1Cl (stereo not drawn)	KLK5 inh 75.1
Cc1ccc(C(CC(=O)NCCCN(C)C)c2ccc(OC(C)C)cc2)cc1 (stereo not drawn)	FXIIa inh 63 (no result: Redox H2O2 prof)
CCOC(=O)C1C(C(=O)Nc2cccc(C(F)(F)F)c2)C1C(=O)NC(C)C (stereo not drawn)	KLK5 inh 53.2
COc1ccc(C(=O)N2CCN(c3ccccn3)CC2)cc1[N+](=O)[O-]	none
CCCCn1c(NC(=O)c2ccc(F)cc2)c(C#N)c2nc3ccccc3nc21	none (no result: FXIa inh 1536, Thrombin inh, Redox H2O2 prof, KLK5 inh, FXIIa inh)
OCCC1CN(CCCn2cccn2)CCN1C1CCCCC1 (stereo not drawn)	none
Cc1ccc(NC(=O)CNc2ccc(OC(C)C)cc2)cc1	none (no result: S1P3 antagonist)
O=C(NCC1CCCO1)C(c1cccnc1)N(C(=O)Cc1cccs1)c1ccccc1 (stereo not drawn)	KLK5 inh 41 (no result: S1P3 antagonist)
C[n+]1nc(Nc2ccccc2)sc1-c1ccc(C(=O)O)cc1	none (no result: Redox H2O2 prof, S1P3 antagonist)
COC(=O)c1cc2sc(Cl)cc2n1CC(=O)Nc1ccc(OC)c(OC)c1OC	none
CCC(=O)N(C1=C(NC)C(=O)c2ccccc2C1=O)C(C)C	none
COc1ccc(OCC(O)CNC(=O)c2cccs2)cc1 (stereo not drawn)	none (no result: Redox H2O2 prof)
CC(C)CCN(C(=S)NC(=O)C1CCCCC1)c1c(N)n(Cc2ccccc2)c(=O)[nH]c1=O	none
CCOC(=O)N1CCN(C(=O)c2ccc3c(=O)n(Cc4ccc(OC)cc4)c(=S)[nH]c3c2)CC1	KLK5 inh 48.3
COc1ccc(NC(=O)/C(Cl)=C(/Cl)S(=O)Cc2ccccc2Cl)cn1 (stereo not drawn)	S1P3 antagonist 47
CN(C)S(=O)(=O)c1cccc(C(=O)OCC(=O)N2c3ccccc3NC(=O)C2(C)C)c1	none
O=S(=O)(NCc1ccccc1)c1ccc(Cl)cc1	none (no result: S1P3 antagonist)
N#CCCC1CCCC=C1N(Cc1ccccc1)C(=O)C(Cl)Cl (stereo not drawn)	FXIa inh 1536 57 (no result: Redox H2O2 prof)
O=C(Nc1ccc(Cl)c(Cl)c1)Nc1cc(S(=O)(=O)N2CCOCC2)ccc1N1CCCC1	none
O=C(Oc1ccc(NC(=O)c2cc3c(cc2Br)OCO3)cc1)c1ccccc1	none (no result: Redox H2O2 prof)
COc1ccccc1CN1CCNC(=O)C1CC(=O)NCc1cn(C)nc1C (stereo not drawn)	none
Cc1ccc(N2CC(O)=C(c3nc4ccccc4c(=O)[nH]3)C2=N)cc1C	none
CCOC(=O)N1CCN(C(=O)CSc2nnc(CNC(=O)c3c(F)cccc3Cl)o2)CC1	KLK5 inh 41.7 (no result: S1P3 antagonist)
O=C(Cn1[nH]c(=O)c2ccccc2c1=O)Nc1cccc(S(=O)(=O)N2CCCCCC2)c1	FXIa inh 1536 52 (no result: FXIIa inh)
CCOc1cc2c(C#N)c(N3CCOCC3)nc(N)c2c(N)n1	KLK5 inh 110 (no result: Redox H2O2 prof)
CC(C)OC(=O)/C(=C\c1ccccc1)NC(=O)c1ccccc1	none
CC(=O)Nc1cc2c(cc1C(=O)c1ccccc1)OCCO2	KLK5 inh 49
COc1ccc(/C=C/C(=O)Nc2ccccc2Cl)cc1S(=O)(=O)N1CCOCC1	none (no result: Redox H2O2 prof)
CCOc1ncccc1C(=O)OCC(=O)Nc1ccc(C(C)C)cc1	none
O=C(c1ccc(Cl)cc1)c1ccc(CN2C(=O)c3ccccc3C2=O)o1	none (no result: S1P3 antagonist)
Cc1cc(F)ccc1N1CCC(N2CCN(CCC(C)C)C(CCO)C2)CC1 (stereo not drawn)	Thrombin inh 45, KLK5 inh 42
Cc1ccccc1C(=O)NC(CC(C)C)C(=O)NN1C(=O)c2ccccc2C1=O (stereo not drawn)	none
CCN(CC)S(=O)(=O)c1ccc2c(c1)c(=O)c(C(=O)NCc1ccc3c(c1)OCO3)cn2C	Thrombin inh 64
CCC(=O)Nc1ccc(NC(=O)CSc2nnnn2CC)cc1C	KLK5 inh 72.5
O=C1c2cccc3c([N+](=O)[O-])ccc(c23)C(=O)N1CCc1ccccn1	none (no result: Redox H2O2 prof)
COC(=O)C1CCN(C(=O)COc2cc3sc(C)nc3c3sccc23)CC1	S1P3 antagonist 55
Cc1ccc(S(=O)(=O)NNc2ccccc2)c(C)c1	none
CCn1cc(C(=O)NCc2ccc3c(c2)OCO3)c(=O)c2cc(S(=O)(=O)N(C)C)ccc21	Thrombin inh 55
CCCC(=O)Nc1ccc(Cc2ccc(NC(=O)CCC)c(C(=O)O)c2)cc1C(=O)O	none
O=S(=O)(Nc1ccccc1)c1ccc(-c2csnn2)cc1	FXIIa inh 43 (no result: Redox H2O2 prof)
CCSc1nnc(N2C(=O)CC(c3ccsc3)C3=C2CC(C)(C)CC3=O)s1 (stereo not drawn)	KLK5 inh 53
COc1ccc(OC)c(C(C)NC(=O)Nc2cccc(C(C)=O)c2)c1 (stereo not drawn)	none (no result: KLK5 inh)
Cc1cc(-n2ccnc2)n2c(nc3ccccc32)c1C#N	FXIIa inh 106.1 (no result: S1P3 antagonist)
NS(=O)(=O)c1cccc(NC(=O)CSc2nc3ccccc3[nH]2)c1	none (no result: Redox H2O2 prof)
CC(NC(=O)c1ccco1)C(=O)OC(C)C(=O)NCc1ccccc1 (stereo not drawn)	KLK5 inh 41
CCn1cc(C(=O)NCc2ccc3c(c2)OCO3)c(=O)c2cc(S(=O)(=O)N3CCOCC3)ccc21	Thrombin inh 93
